Measured values taken from publication PMC7114156 (Antiviral Research, 2009).
Where “and” joins values, the source holds several entries; their conditions need not be identical. Equal values may be shown once. Entries after “also recorded” stand apart in the source; their conditions may differ.

Experiments:
IM9 cells = test: Growth of IM9 cell line; type: cell-based, human
B-LCL 5/2/1 = test: Growth of B-LCL 5/2/1; type: cell-based, human
episomal HPV-16 DNA = test: Hybrid capture assay for HPV16 DNA in W12-20850 cells; type: cell-based
Procedure, shortened: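 W12-20850 cells seeded at 7.5 × 10^3/well onto compound (100 to 0.001 μM), 4 days at 37 °C, 5% CO2. MTS growth read, then same cells lysed in 0.2N NaOH/1% Igepal. Episomal HPV-16 DNA measured by hybrid capture: 90 °C 6.5 min, 42 °C overnight, anti-digoxigenin HRP, chemiluminescence. HPV DNA/MTS ratio expressed as % of untreated control. Fit to modified Hill equation.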

W12-20850 cells [1] = test: Growth of W12-20850 cells, MTS; type: cell-based, human
Procedure, shortened: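 For the time course, test compound was added at time zero to cells growing in 96-well plates. Growth was followed as rate of MTS reduction over 3 days from day zero, with untreated controls alongside.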

HPV-16 = test: HPV DNA by qPCR in W12-20850 cells; type: cell-based
W12-20850 cells [2] = test: Growth of W12-20850 cells, actin DNA by qPCR; type: cell-based, human
CIN612 cells = test: Growth of CIN612 cells, MTS; type: cell-based, human
Namalwa = test: Growth of Namalwa; type: cell-based, human; conditions: 72 h
Procedure, shortened: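 Cell lines carrying integrated viral genomes were plated in 96-well plates in medium with test compound. Growth was read by ATP luminescence (CellTiter-Glo) for HEK293 and WI38 VA13, and by MTS reduction (A490 after 2 h at 37 °C) for Namalwa, W12 20861, SiHa, Caski and HeLa. K and Imax came from a fit to a modified Hill equation.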

Jurkat = test: Growth of Jurkat, MTS; type: cell-based, human; conditions: 72 h
Procedure, shortened: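 Cells were plated in 96-well plates in medium holding serial dilutions of test compound, 1 nM to 10 μM, with DMSO ≤1% (v/v) final. Growth was read by MTS after 72 h at 37 °C: 2 h with reagent plus phenazine methosulfate, then A490. K and Imax came from a fit to a modified Hill equation. Vero cells are African Green monkey.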

[3] = Growth of WI38 fibroblasts, MTS; type: cell-based; conditions: human
Procedure, shortened: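 Primary cells were plated in 96-well plates with serial dilutions of test compound, 3 nM to 100 μM, for 72 h at 37 °C. Read-out was CTG for resting B and CD4 T cells and MTS for PBMC, WI38 and HUVEC. Purity was 90–95% for B cells and 97% for CD4 cells. Activated PBMCs were stimulated with phytohemagglutinin plus IL2.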

[4] = Bone marrow toxicity assay, erythroid progenitors; type: cell-based; conditions: human, erythroid bone marrow progenitor cells
MT4 cells = test: Apoptosis assay; type: cell-based, human; conditions: MT4, 20 h exposure
Procedure, shortened: (§1)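 Apoptosis read as cytoplasmic histone-associated DNA fragments with a Cell Death Detection ELISA kit. Exposure was 20 h for IM9 and MT4 and 40 h for W12 and U937. A405 was read kinetically at 30 °C, and the rate per hour came from linear regression of the linear portion. A Fas-activating antibody was the positive control.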

U937 cells = test: Apoptosis assay; type: cell-based, human; conditions: U937, 40 h exposure
Procedure, shortened: as §1

primary cells = test: Growth of primary cells; type: cell-based, human; conditions: at concentrations below 1 μM
[5] = Homo sapiens, read-out: K, Growth, MTS

For `O=C(N[C@@H]1CCCc2c1[nH]c1ccc(Cl)cc21)c1ccccn1` [GSK983, N-[(1R)-6-Chloro-2,3,4,9-tetrahydro-1H-carbazol-1-yl]-2-pyridinecarboxamide], the EC50 (IM9 cells; Homo sapiens, IM-9, 72 h, read-out: K, cell line growth) was 0.016 ± 0.002 µM, the Selectivity index (IM9 cells; IM9 (EBV) vs activated B cell) was greater than 620 ± 80 and the “Outcome of growth inhibition over time” value (IM9 cells; IM9, 3 days, higher concentrations) was “cell death”. The Selectivity index (B-LCL 5/2/1; B-LCL 5/2/1 (EBV) vs activated B cell) was greater than 700 ± 15, the “Imax, cell line growth” value (B-LCL 5/2/1; B-LCL 5/2/1 (EBV), CTG, 72 h) was 93 ± 1% and the EC50 (B-LCL 5/2/1; Homo sapiens, 72 h, read-out: K, cell line growth) was 0.014 ± 0.0003 µM. The “Imax, Ratio, HPV DNA/MTS” value (episomal HPV-16 DNA; W12-20850) was 90 ± 2%, the “K, Ratio, HPV DNA/MTS” value (episomal HPV-16 DNA; W12-20850) was 4.9 ± 0.5 nM and the EC50 (episomal HPV-16 DNA; read-out: K, DNA, hybrid capture, W12-20850, HPV type 16, 4 days) was 0.0045 ± 0.0003 µM. For the same compound, the EC50 (W12-20850 cells [1]; Homo sapiens, W12-20850, 96 h, read-out: K, Growth, MTS) was 0.011 ± 0.002 µM, the “Outcome of growth inhibition over time” value (W12-20850 cells [1]; W12, 3 days, rate of MTS reduction) was “cytostasis” and the “Imax, Growth, MTS” value (W12-20850 cells [1]; W12-20850, 4 days) was 60% and 60 ± 7%. The Selectivity index (HPV-16; HPV DNA qPCR in W12-20850 vs HKC) was 12,000 ± 4,000, the “Imax, HPV DNA, qPCR” value (HPV-16; W12-20850, HPV type 16) was 85 ± 2% and the EC50 (HPV-16; W12-20850, read-out: K, HPV DNA, qPCR) was 0.0033 ± 0.0005 µM. For the same compound, the “HPV copy number, expressed as HPV genomes per actin gene” value (HPV-16; W12 cells, at 100 nM GSK983, reduced from 460) was 150 HPV genomes per actin gene, the EC50 (W12-20850 cells [2]; Homo sapiens, W12-20850, read-out: K, Growth, Actin DNA, qPCR) was 0.006 ± 0.0004 µM and the “Imax, Growth, Actin DNA, qPCR” value (W12-20850 cells [2]; W12-20850) was 60 ± 1%. The “Imax, Growth, MTS” value (CIN612 cells; CIN612) was 70 ± 1%, the EC50 (CIN612 cells; [5]) was 0.0028 ± 0.0001 µM and the EC50 (Namalwa; [5]) was 0.01 ± 0.002 µM. The “Imax, Growth, MTS” value (Namalwa; Namalwa, EBV integrated) was 66% and 66 ± 2.5%, the EC50 (Jurkat; Homo sapiens, read-out: K, growth, MTS) was 0.052 ± 0.003 µM and the “Imax, Growth, MTS” value (Jurkat; T lymphoblast) was 51 ± 1%. For the same compound, the CC50 at 72 h [3] was 90 µM, the CC50 [4] was greater than 10 µM and the Apoptosis (MT4 cells) was “induced apoptosis”. For the same compound, the Apoptosis (U937 cells) was “apoptosis did not occur” and the “Inhibition of growth of primary cell types” value (primary cells) was “None of the primary cell types tested was significantly inhibited; also recorded: does not impact the growth”.
